# Source: the RNAGym collection of RNA variant scans (doi:10.1126/science.aae0568)
# This sample holds only a part of the variants without activity.
# B1: tRNA (parent)
# chain: GUUCCGUUGGCGUAAUGGUAACGCGUCUCCCUCCUAAGGAGAAGACUGCGGGUUCGAGUCCCGUACGGAACG
# Variants of: B1
# Test: yeast fitness relative to wild type (ratio to wild type); higher = fitter; tRNA-Arg(CCU), competitive growth, 37 C, YPD
# How it was run: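 Genotype frequency changes were the basis for Darwinian fitness relative to wild type. The frequencies came from 100-nucleotide paired-end sequencing of gene amplicons from the start population and each end population of pooled yeast strains with tRNA-Arg(CCU) gene variants at the native locus. Competition ran in YPD at 37°C for 24 hours in six replicates, genotypes needed ≥ 100 starting reads, and estimates < 0.5 were set to 0.5.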
row,Variant,yeast fitness
1,C31U G68A A69G,0.702
2,U32C U35C C49U,0.659
3,C33G A40G A42C C66U,≤ 0.5
4,U32A C33U,0.597
5,C33A A37U C62A,0.503
6,U32A C49U G68A,≤ 0.5
7,C33G U54C C62A G68C,≤ 0.5
8,C33G A70U,0.714
9,C33G U47A G67C A69U,≤ 0.5
10,U32G A37U U64C,≤ 0.5
11,C31U U35C A40G A65U,≤ 0.5
12,U32C C33U,0.659
13,U32G G63C,0.571
14,C33A A43U C49A,0.591
15,C33A G38C G50A U64C,≤ 0.5
16,C31U G51A G56C G67C,0.526
17,C31U G52A G68C,≤ 0.5
18,U32A C66A,0.614
19,C33G G63A,0.6
20,U32C C33G G67C,≤ 0.5
21,U32G G58A,0.609
22,U32C A40U C55G A70C,≤ 0.5
23,C33A A36C G51A,0.721
24,U32G G41C C46U,0.647

row,Variant,yeast fitness
1,C33G C61U,0.711
2,C33G C61A,0.607
3,U32A C61A A65U,≤ 0.5
4,C33G A37G C49U C60U,0.551
5,U32G C49U G56A,0.744
6,U32C C33A G51C G68A,≤ 0.5
7,U32C G38C A69U,0.531
8,C33U A43G G48C,≤ 0.5
9,U32G G48A A70U,0.553
10,C33G A45U C55U,≤ 0.5
11,C33A A36U,0.615
12,C33A A40U,0.741
13,C31U U53A G68A,0.515
14,U32C C61G A69C,≤ 0.5
15,C33A A57U C66U A69U,≤ 0.5
16,C33G G41A A42G C46G,≤ 0.5
17,C33A U54A,≤ 0.5
18,U32A G58C C66A,≤ 0.5
19,C33G U53C,≤ 0.5
20,U32A A42C C61G C66G,0.554
21,C31U U54A C62G G68C,≤ 0.5
22,U32C A65U G67A,0.646
23,U32C C46U G50A G56C C62A C66U,≤ 0.5
24,U32G U35A A36G A57U,≤ 0.5

row,Variant,yeast fitness
1,U32G U54A G67C,≤ 0.5
2,U32C G51A,0.851
3,C31U U53C C62U,≤ 0.5
4,C33A C34A G56A,≤ 0.5
5,U32A G67A,0.766
6,U32G U47A U64A A65C G67A,0.6
7,C33A C60G,0.613
8,U32A G63A,0.748
9,U32A G63C,0.626
10,U32A U54C,0.629
11,C33U A36C,0.517
12,C31U G44C U64C,0.559
13,C31U U47G A65U,≤ 0.5
14,U32G U35A A36G C66U,≤ 0.5
15,U32C G58C,0.884
16,U32G A57C C62G C66G,0.567
17,C33G C55G G67A,≤ 0.5
18,U32C A42C C46U,0.63
19,U32A C33G C60A,≤ 0.5
20,C33A G39A A40U C55U C62U,≤ 0.5
21,U32C G52A,0.76
22,U32G C33G A70U,0.543
23,U32A G58C A69U,0.56
24,C33A G39C G41C G44C,0.549

row,Variant,yeast fitness
1,U32C G38A,0.962
2,C33A,0.795
3,C33U,0.694
4,C33G,0.743
5,U32C G48C G56A,≤ 0.5
6,U32C C60G A65C,0.501
7,C33G A43C G68A,≤ 0.5
8,C33A U35C C46U C49U G52C C61U C66U,≤ 0.5
9,C33G G51A C55A C66U,0.56
10,U32A A36U G44C A45G,0.516
11,C33G G56C G67C,≤ 0.5
12,C33U A40U G56C,≤ 0.5
13,U32G G48C G58C,≤ 0.5
14,U32A A57U,0.558
15,C31U U59A,0.771
16,C33A G68C,0.744
17,U32C A37U C49G A70U,0.664
18,C33G A40G G51C C61U,≤ 0.5
19,U32G G39C A57U U59A A69C,≤ 0.5
20,U32C C46G C62U,0.733
21,C33G A36C C49A C60G A70U,≤ 0.5
22,C31U G52A,0.871
23,C31U G51A,0.892
24,U32A A37G G48A U59C,0.541

row,Variant,yeast fitness
1,U32A U64G,0.751
2,C31U G48A C55U G63C,0.595
3,U32C A37C G38A G63A,0.533
4,U32G G38A C61G A70G,≤ 0.5
5,U32G C34A G38A A70G,≤ 0.5
6,C33G C66G A70G,0.54
7,U32C A37C G39C,≤ 0.5
8,U32G A36U U59C,≤ 0.5
9,C31U U32C U54G C55U C61U,≤ 0.5
10,C33A A37C C61U C62A,0.635
11,C33G C34G C46U,0.547
12,C33A U47A,0.777
13,U32C G39C,0.765
14,U32A C55A C61U,0.536
15,U32G A36U,0.697
16,C33U A36U A43C A69C,0.674
17,C33G A57U A70U,≤ 0.5
18,C31U U53G,0.644
19,C33G C49G C55U,≤ 0.5
20,C33G A57G C61G A65G C66U,≤ 0.5
21,U32G C46G,0.757
22,U32C A40G G41A,≤ 0.5
23,U32A C49G C55U A69C,0.546
24,U32C C46U,0.862

row,Variant,yeast fitness
1,C33A G38C A43G,≤ 0.5
2,U32C U35C A37U G52A C66A,0.719
3,U32A G68C,0.721
4,C31U G48C U59A G67C A69C,≤ 0.5
5,U32C G56A,1.07
6,U32C C34U U53A G68C,0.537
7,C33G C34G C62U,≤ 0.5
8,C33U A42C A70C,0.671
9,C33U A36C A40U,0.609
10,C33A C62U G67A,≤ 0.5
11,C33U A36C U64C,0.648
12,U32A A65C,0.887
13,U32C C34G A65U A70G,≤ 0.5
14,U32A C61G C66G,0.576
15,C33G U35G A37C A43C G44A U64C,≤ 0.5
16,C31U G63C G67C A69U,0.511
17,C33G A42G G52A,≤ 0.5
18,U32C G48A U53G,≤ 0.5
19,C33U A43G C66U,0.544
20,U32C G48A A57C,≤ 0.5
21,U32C G68A,0.921
22,U32C G68U,0.877
23,U32A A70C,0.741
24,C33G A45C C61G,0.567

row,Variant,yeast fitness
1,C33G A45C G50C,≤ 0.5
2,C33G A65U,0.728
3,U32G C33A U47A,≤ 0.5
4,U32A G39A U54A,≤ 0.5
5,U32C G38C G68C A69C,0.589
6,U32C A69C,0.943
7,U32C A36C,0.756
8,U32A U64A G67A,≤ 0.5
9,C31U U47A,0.817
10,U32A A36U C62U,≤ 0.5
11,C33A A37U C55U A57C G58C,≤ 0.5
12,U32C A42U G48C,0.567
13,C31U G48A A69C,0.772
14,U32C A45U C66A,≤ 0.5
15,C33G G44A G56A,≤ 0.5
16,U32A A42C,0.817
17,U32A A36U A70G,≤ 0.5
18,C33G A45C U54C,≤ 0.5
19,C31U U32G C33G G58C,≤ 0.5
20,C33A A65G A69C,≤ 0.5
21,C33G C34U U53C,0.577
22,C31U U32C,0.812
23,U32C A43G C66U,0.758
